Source: article PMC8370243 (Antimicrobial Agents and Chemotherapy, 2021)
Like-named read-outs stand apart in the source and are kept apart here.

Columns and labels:
[1] = Concentration-response cell viability assay, Vero E6 cells; assay type: cell-based, African green monkey; settings: African green monkey, noninfected, CC50, Vero E6 cells
SARS-CoV-2 [2] = experiment: Short-term assay for interactions of PIs and remdesivir, Vero E6 cells; assay type: cell-based; settings: for interaction with remdesivir (method of Chou and Talalay, CompuSyn): Vero E6 and A549-hACE2 data sets; for residual infectivity: Vero E6, treatment condition 3
Vero E6 cells = experiment: Concentration-response cell viability assay, Vero E6 cells; assay type: cell-based, African green monkey; settings: noninfected
SARS-CoV-2 [3] = assay type: cell-based
SARS-CoV-2 [4] = assay type: cell-based; settings: Vero E6 cells, 46 to 50 h
SARS-CoV-2 [5] = assay type: cell-based; settings: Vero E6
SARS-CoV-2 [6] = assay type: cell-based; remark: listed apart in the source
[7] = Concentration-response cell viability assay, Huh7.5 cells; assay type: cell-based, human; settings: human, noninfected
Procedure, shortened: (§1)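 Huh7.5 hepatoma cells in DMEM/10% heat-inactivated FBS with penicillin/streptomycin, plated at 9,000 cells/well. The following day, noninfected cultures received test compound dilution series (DMSO-dissolved) or DMSO alone. Incubation was 70–74 h, then CellTiter 96 Aqueous One reagent for 1–3 h at 37°C, 5% CO₂, and absorbance at 492 nm. Each concentration had 2–4 replicate wells, normalised to the mean of 12 untreated control wells on each plate.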

SARS-CoV-2 [8] = assay type: cell-based; settings: A549-hACE2
[9] = Concentration-response cell viability assay, A549-hACE2 cells; assay type: cell-based, human; settings: human, noninfected
SARS-CoV-2 [10] = settings: cited from earlier work
A549-hACE2 cells = experiment: Concentration-response cell viability assay, A549-hACE2 cells; assay type: cell-based, human; settings: noninfected
[11] = clinical phase 1 trials; cited from earlier work
[12] = rats; single oral administration; cited from earlier work
Huh7.5 cells = experiment: Concentration-response cell viability assay, Huh7.5 cells; assay type: cell-based, human; settings: noninfected
Procedure, shortened: as §1

[13] = Severe acute respiratory syndrome coronavirus 2
[14] = Severe acute respiratory syndrome coronavirus 2, Huh7.5
[15] = A549-hACE2 cells, […], 46 to 50 h

## COc1ccc2c(O[C@@H]3C[C@H]4C(=O)N[C@]5(C(=O)NS(=O)(=O)C6CC6)C[C@H]5/C=C\CCCCC[C@H](CC(=O)N5CCCC(F)(F)C5)C(=O)N4C3)cc(-c3nc(C(C)C)cs3)nc2c1C [Deldeprevir, deldeprevir]
[1]
  CC50: 56 µM

## C=C[C@@H]1C[C@]1(NC(=O)[C@@H]1C[C@@H](Oc2ncc(OC)c3ccc(Cl)cc23)CN1C(=O)[C@@H](NC(=O)OC(C)(C)C)C(C)(C)C)C(=O)NS(=O)(=O)C1CC1 [Asunaprevir, asunaprevir]
[1]
  CC50: 263 µM

## Cc1cnc(C(=O)N[C@H]2CCCCC/C=C\[C@@H]3C[C@@]3(C(=O)NS(=O)(=O)C3CC3)NC(=O)[C@@H]3C[C@@H](Oc4nc5ccccc5c5ccccc45)CN3C2=O)cn1 [Paritaprevir, paritaprevir]
SARS-CoV-2 [2]
  interaction with remdesivir (method of Chou and Talalay, CompuSyn): primarily synergistic
Vero E6 cells
  CC50: 123 µM

## CCC(CC)COC(=O)[C@H](C)N[P@](=O)(OC[C@H]1O[C@@](C#N)(c2ccc3c(N)ncnn23)[C@H](O)[C@@H]1O)Oc1ccccc1 [Remdesivir, remdesivir]
SARS-CoV-2 [2]; 0.6 μM remdesivir singly
  residual infectivity: 83%
SARS-CoV-2 [2]; 1.7 μM remdesivir singly
  residual infectivity: 47%
SARS-CoV-2 [3]; [13]
  EC50: 0.1 µM

## CC[C@@H]1C[C@]1(NC(=O)[C@@H]1C[C@@H]2CN1C(=O)[C@H](C(C)(C)C)NC(=O)OCC(C)(C)CCCCc1cccc3c1CN(C3)C(=O)O2)C(=O)NS(=O)(=O)C1CC1 [Vaniprevir, vaniprevir]
Vero E6 cells
  CC50: 171 µM

## CC(C)(C)OC(=O)N[C@H]1CCCCC/C=C\[C@@H]2C[C@@]2(C(=O)NS(=O)(=O)C2CC2)NC(=O)[C@@H]2C[C@@H](OC(=O)N3Cc4cccc(F)c4C3)CN2C1=O [Danoprevir, danoprevir]
Vero E6 cells
  CC50: > 243 µM

## CCC[C@H](NC(=O)[C@@H]1[C@H]2CCC[C@H]2CN1C(=O)[C@@H](NC(=O)[C@@H](NC(=O)c1cnccn1)C1CCCCC1)C(C)(C)C)C(=O)C(=O)NC1CC1 [Telaprevir, telaprevir]
[1]
  CC50: > 432 µM

## CC(C)(C)NC(=O)N[C@H](C(=O)N1C[C@H]2[C@@H]([C@H]1C(=O)NC(CC1CCC1)C(=O)C(N)=O)C2(C)C)C(C)(C)C (stereo partly shown) [Boceprevir, boceprevir]
SARS-CoV-2 [2]; 17.4 μM boceprevir singly
  residual infectivity: 79%
SARS-CoV-2 [2]
  interaction with remdesivir (method of Chou and Talalay, CompuSyn): primarily antagonistic
SARS-CoV-2 [4]
  EC50: 44 µM
[1]
  CC50: > 1210 µM
SARS-CoV-2 [5]; 3-fold EC50 boceprevir
  viral RNA titers in supernatant: decreased to values around the lower limit of quantification
SARS-CoV-2 [5]; 3-fold EC50 boceprevir, […], follow-up 9 days
  viral suppression (immunostaining): sustained viral suppression
SARS-CoV-2 [5]; 5-fold EC50 boceprevir
  viral RNA titers in supernatant: decreased to values around the lower limit of quantification
SARS-CoV-2 [5]; 5-fold EC50 boceprevir, […], follow-up 17 days
  viral suppression (immunostaining): sustained viral suppression
SARS-CoV-2 [6]; [14]
  EC50: 42 µM
[7]
  CC50: 701 µM
SARS-CoV-2 [3]; [13]
  EC50: 20 µM
SARS-CoV-2 [8]; 1- to 5-fold EC50 boceprevir
  effect on viral spread (viral RNA titers): minor impact
SARS-CoV-2 [8]; 1-fold EC50 PI singly
  effect on viral spread (viral RNA titers): no to little effect
SARS-CoV-2 [8]; 8-fold EC50 boceprevir, observation period 13 days
  effect on viral spread (viral RNA titers): viral suppression
[9]
  CC50: > 1210 µM

## CC(C)(C)[C@@H]1NC(=O)O[C@@H]2CCC[C@H]2OC/C=C/C(F)(F)c2nc3ccccc3nc2O[C@@H]2C[C@@H](C(=O)N[C@]3(C(=O)NS(=O)(=O)C4(C)CC4)C[C@H]3C(F)F)N(C2)C1=O [Glecaprevir, glecaprevir]
Vero E6 cells
  CC50: > 268 µM
SARS-CoV-2 [3]; [13]
  EC50: > 94 µM
[9]
  CC50: > 268 µM

## CCCC[C@H](NC(=O)[C@@H]1[C@@H]2[C@H](CN1C(=O)[C@@H](NC(=O)NC1(CS(=O)(=O)C(C)(C)C)CCCCC1)C(C)(C)C)C2(C)C)C(=O)C(=O)NC1CC1 [Narlaprevir, narlaprevir]
SARS-CoV-2 [2]
  interaction with remdesivir (method of Chou and Talalay, CompuSyn): primarily antagonistic
SARS-CoV-2 [4]
  EC50: 37 µM
[1]
  CC50: 269 µM

## voxilaprevir
SARS-CoV-2 [10]; A549-hACE2 cell line
  EC50: > 10 µM
SARS-CoV-2 [4]
  EC50: > 27 µM
Vero E6 cells
  CC50: 72 µM
SARS-CoV-2 [3]; [15]
  EC50: 10 µM
A549-hACE2 cells
  CC50: 81 µM

## CCCCCOc1ccc(NC(=S)NC(=O)c2cccnc2)cc1C(F)(F)F [ACH-806]
SARS-CoV-2 [4]
  EC50: 46 µM
Vero E6 cells
  CC50: > 429 µM
[11]
  adverse finding that halted development: reversible nephrotoxicity

## COc1ccc2c(O[C@@H]3C[C@H]4C(=O)N[C@]5(C(=O)NS(=O)(=O)C6CC6)C[C@H]5/C=C\CCCCN(C)C(=O)[C@@H]4C3)cc(-c3nc(C(C)C)cs3)nc2c1C [Simeprevir, simeprevir]
SARS-CoV-2 [10]; human lung cells
  EC50: 1 µM
SARS-CoV-2 [2]; 11.1 μM simeprevir singly
  residual infectivity: 100%
[12]
  concentration in the intestine relative to plasma: up to 128 fold
  concentrations in other tissues relative to plasma: roughly equal to plasma concentrations
[1]
  CC50: 59 µM
SARS-CoV-2 [6]; [14]
  EC50: 14 µM
[7]
  CC50: 33 µM
SARS-CoV-2 [3]; [13]
  EC50: 9 µM
SARS-CoV-2 [8]; 1-fold EC50 PI singly
  effect on viral spread (viral RNA titers): no to little effect
[9]
  CC50: 56 µM

## C=C[C@@H]1C[C@]1(NC(=O)[C@@H]1C[C@@H]2CN1C(=O)[C@H](C(C)(C)C)NC(=O)O[C@@H]1C[C@H]1CCCCCc1nc3ccc(OC)cc3nc1O2)C(=O)NS(=O)(=O)C1CC1.O [Grazoprevir, grazoprevir]
SARS-CoV-2 [2]
  interaction with remdesivir (method of Chou and Talalay, CompuSyn): primarily synergistic
SARS-CoV-2 [4]
  EC50: 42 µM
Vero E6 cells
  CC50: 239 µM
SARS-CoV-2 [5]; 1-fold EC50 PI, […]
  infected culture cells: 90%
SARS-CoV-2 [6]; Huh7.5 cells, […], 70 to 74 h
  EC50: 20 µM
Huh7.5 cells
  CC50: 133 µM
SARS-CoV-2 [3]; [15]
  EC50: 26 µM
SARS-CoV-2 [8]; 1-fold EC50 PI singly
  effect on viral spread (viral RNA titers): no to little effect
A549-hACE2 cells
  CC50: 125 µM
